The results in this text go back to ChEMBL document CHEMBL1151684, “Synthesis and antitumoral activity of novel 3-(2-substituted-1,3,4-oxadiazol-5-yl) and 3-(5-substituted-1,2,4-triazol-3-yl) beta-carboline derivatives” (2008).

A value given as a limit tells only on which side of the number the result lay.

What all share (type): functional
Assay [1] in a line: Growth inhibition of human NCI-460 cells after 48 hrs by sulforhodamine B assay. The following applies: NCI-460, 48 h. The method in brief:
(§1)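 Sulforhodamine B colorimetric assay following the NCI standard protocol, with doxorubicin as positive control. Each compound was tested at four concentrations in 10-fold dilutions (0.25 to 250). GI50, the concentration giving 50% growth reduction versus untreated control cells, was derived from dose–response curves.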

A further assay concerns K562. Put plainly: Growth inhibition of human K-562 cells after 48 hrs by sulforhodamine B assay. To be noted: K562, 48 h. The method in brief:
as §1

Assay [2] is described as follows: Growth inhibition of human PCO3 cells after 48 hrs by sulforhodamine B assay. The following applies: PCO3, 48 h. The method in brief: as §1
Another assay has as its system MCF7. Description: Growth inhibition of human MCF7 cells after 48 hrs by sulforhodamine B assay. To be noted: MCF7, 48 h. The method in brief: as §1
A further assay concerns HT-29. Put plainly: Growth inhibition of human HT-29 cells after 48 hrs by sulforhodamine B assay. The following applies: HT-29, 48 h. The gist of the method: as §1
The test system of the next assay is UACC-62. Put plainly: Growth inhibition of human UACC-62 cells after 48 hrs by sulforhodamine B assay. To be noted: UACC-62, 48 h. The method in brief: as §1
The subject of another assay is OVCAR. Put plainly: Growth inhibition of human OVCAR cells after 48 hrs by sulforhodamine B assay. The method in brief: as §1
Another assay has as its system 786-0. Description: Growth inhibition of human 786-0 cells after 48 hrs by sulforhodamine B assay. To be noted: 786-0, 48 h; for CC50: read-out: LC50 (the source's name). The gist of the method: as §1

Consider `CSc1nnc(-c2cc3c([nH]c4ccccc43)c(-c3ccccc3)n2)o1`, for which the GI50 is 3.42 µM in assay [1]; 430 nM in the assay on K562; 23.6 µM in assay [2]; 12.2 µM with MCF7; 16.2 µM in the assay with HT-29; 99.5 µM with UACC-62. Besides, the GI50 in the assay on OVCAR stood at 0.01 µM; in the assay with 786-0, 32 µM. The LC50 (concentration for 50% net cell kill) in assay [1] was more than 100 µM. For the same molecule, the TGI is 74.7 µM in assay [1]; 10.4 µM with K562; 86.6 µM in assay [2]; 31.3 µM with MCF7; more than 100 µM in the assay on HT-29; more than 100 µM in the assay on UACC-62. The TGI in the assay with OVCAR is 0.1 µM; in the assay on 786-0 it was more than 100 µM. Besides, the LC50 (concentration causing 50% net cell kill) with K562 amounted to 74.7 µM. The LC50 (concentration killing 50% of cells) (in assay [2]; in the assay with MCF7) was more than 100 µM in each case. In the assay with OVCAR, this molecule gave an LC50 (concentration killing 50% of the cells, NCI protocol) of 1600 nM.
With `CSc1nnc(-c2cc3c([nH]c4ccccc43)c(-c3ccccc3Cl)n2)n1N`, the GI50 is 13.9 µM in assay [1]; 1920 nM with K562; 22.2 µM in assay [2]; 20.1 µM in the assay with MCF7; 20.4 µM in the assay with HT-29; 18.6 µM in the assay with UACC-62. Moreover, the GI50 in the assay on OVCAR was determined as 11.2 µM; in the assay on 786-0, 16.8 µM. Moreover, the LC50 (concentration for 50% net cell kill) in assay [1] was more than 100 µM. In addition, the TGI was 41.8 µM in assay [1]; more than 100 µM with K562; more than 100 µM in assay [2]; more than 100 µM in the assay on MCF7; more than 100 µM with HT-29; 59 µM in the assay on UACC-62. The results for the concentration for total growth inhibition (TGI) in the assay with OVCAR and in the assay with 786-0 were 38.4 µM and 93.5 µM, respectively. In the assay on UACC-62, the LC50 (concentration killing 50% of cells, NCI protocol) is more than 100 µM. In addition, the LC50 (concentration killing 50% of the cells, NCI protocol) with OVCAR is more than 100000 nM. Also, the CC50 in the assay with 786-0 is more than 100 µM.
On to `Oc1ccc(-c2nc(-c3n[nH]c(=S)o3)cc3c2[nH]c2ccccc23)cc1`, for which the GI50 in assay [1] is more than 100 µM; in the assay on K562, 21500 nM; in assay [2] it was 81.1 µM; with MCF7, 88.7 µM; in the assay on HT-29, more than 100 µM; in the assay with UACC-62 it was more than 100 µM. For the same molecule, the GI50 was more than 100 µM in the assay on OVCAR and 94.9 µM with 786-0. Also, the TGI is more than 100 µM in assay [1]; 87 µM in the assay on K562; more than 100 µM in assay [2]; more than 100 µM in the assay on MCF7; more than 100 µM in the assay on HT-29; more than 100 µM with UACC-62. The TGI with OVCAR and with 786-0 was more than 100 µM each time. In the assay with K562, this molecule registered an LC50 (concentration causing 50% net cell kill) of more than 100 µM.
For `COc1cc(-c2nc(-c3nnc(SC)o3)cc3c2[nH]c2ccccc23)ccc1O`, the GI50 was determined as 4.82 µM in assay [1]; 22600 nM with K562; 7.53 µM in assay [2]; 12.7 µM in the assay on MCF7; 7.31 µM in the assay with HT-29; 17.8 µM in the assay on UACC-62. The GI50 in the assay on OVCAR turned out to be 16.4 µM; with 786-0, 15.3 µM. Further, the TGI was more than 100 µM in assay [1]; more than 100 µM in the assay on K562; 39.4 µM in assay [2]; 28.1 µM in the assay with MCF7; 39.4 µM in the assay on HT-29; 48.6 µM with UACC-62. Further, the TGI is 59.8 µM in the assay on OVCAR and 36.3 µM in the assay on 786-0. Moreover, the LC50 (concentration killing 50% of cells) in assay [2] is more than 100 µM; in the assay with MCF7 it was 61.2 µM. In the assay on HT-29, the LC50 (concentration killing 50% of the cells present at the start) is more than 100 µM. The same molecule registered an LC50 (concentration killing 50% of cells, NCI protocol) in the assay on UACC-62 of more than 100 µM. Also, the CC50 with 786-0 was more than 100 µM.
Regarding `CSc1nnc(-c2cc3c([nH]c4ccccc43)c(-c3ccccc3)n2)n1N`, the GI50 in assay [1] was more than 100 µM; in the assay on K562, 2040 nM; in assay [2], more than 100 µM; with MCF7 it was more than 100 µM; with HT-29 it was more than 100 µM; in the assay on UACC-62 it was more than 100 µM. The GI50 in the assay with OVCAR and with 786-0 was more than 100 µM each time.
